From ChEMBL document CHEMBL3862013 (Bioorg Med Chem, 2016)

Key:
[1] = Cytotoxicity against human TZM-bl cells after 3 days by XTT assay; format: toxicity, cell-based; conditions: 72 h
Summary of the method: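 Graded compound concentrations added to an equal volume of TZM-bl cells (10^5/ml) and incubated 3 days. XTT added, then formazan read at 450 nm after 4 h. CC50 derived from percent cytotoxicity; mean ± SD.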

[2] = Cytotoxicity against human MT2 cells after 4 days by XTT assay; format: toxicity, cell-based; conditions: mt2, 96 h
Summary of the method: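 Run in parallel with the antiviral assay. Graded compound added to an equal volume of MT-2 cells (10^5 cells/ml) and incubated 4 days. XTT added, and soluble formazan read at 450 nm after 4 hours.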

[3] = Inhibition of HIV1 HXB2 Env-mediated cell-cell fusion using MAGI-CCR5 as target cells and HL2/3 as effector cells preincubated with target cells for 1 hr followed by effector cells addition measured after 24 hrs by beta-galactosidase reporter gene assay; conditions: Human immunodeficiency virus 1, HXB2
[4] = tested on: Human immunodeficiency virus 1; assay: Antiviral activity against X4 tropic HIV1 HXB2 assessed as inhibition of single cycle viral infection in human TZM-bl cells preincubated for 30 mins followed by addition of cells measured after 3 days by luciferase reporter gene assay; format: functional, cell-based
[5] = tested on: Human immunodeficiency virus 1; assay: Antiviral activity against HIV1 3B assessed as inhibition of multi-cycle viral infection in human MT2 cells by measuring p24 production preincubated for 30 mins followed by addition of cells measured after 4 days by sandwich ELISA; format: functional, cell-based
Summary of the method: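 Overnight at 37 °C, then supernatant replaced with fresh medium. Day 4 post-infection, supernatants mixed with equal volume 5% Triton X-100 and p24 measured by sandwich ELISA. IC50 derived from percent inhibition of p24 production; mean ± SD.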

[6] = tested on: Human immunodeficiency virus 1; assay: Inhibition of CD4-dependent CCR5-tropic HIV1 ADA cell to cell transmission using Ghost X4/R5 cells as target cells and MOLT4 as effector cells assessed as p24 release incubated for 4 hrs by sandwich ELISA method; format: functional, cell-based; conditions: Human immunodeficiency virus 1, ADA, MOLT-4, 4 h
[7] = tested on: Human immunodeficiency virus 1; assay: Inhibition of CD4-dependent CXCR4-tropic HIV1 3B cell to cell transmission using Ghost X4/R5 cells as target cells and H9 as effector cells assessed as p24 release incubated for 4 hrs by sandwich ELISA method; format: functional; conditions: Human immunodeficiency virus 1, 3B
[8] = tested on: Human immunodeficiency virus 1; assay: Antiviral activity against ENV pseudotyped HIV1 subtype A/D QA790.204I.ENV.C8; format: functional; conditions: Human immunodeficiency virus 1, subtype A/D QA790.204I.ENV.C8
[9] = tested on: Human immunodeficiency virus 1; assay: Antiviral activity against ENV pseudotyped HIV1 subtype A/D QA790.204I.ENV.E2; format: functional; conditions: Human immunodeficiency virus 1, subtype A/D QA790.204I.ENV.E2
[10] = tested on: Human immunodeficiency virus 1; assay: Antiviral activity against ENV pseudotyped HIV1 subtype A/E AA058; format: functional; conditions: Human immunodeficiency virus 1, subtype A/E AA058
[11] = tested on: Human immunodeficiency virus 1; assay: Antiviral activity against ENV pseudotyped HIV1 PRHPA4259 clone 7; format: functional; conditions: Human immunodeficiency virus 1, PRHPA4259 clone 7
[12] = tested on: Human immunodeficiency virus 1; assay: Antiviral activity against ENV pseudotyped HIV1 subtype C ZM233M.PB6; format: functional; conditions: Human immunodeficiency virus 1, subtype C ZM233M.PB6
[13] = tested on: Human immunodeficiency virus 1; assay: Antiviral activity against ENV pseudotyped HIV1 subtype D QD435.100M.ENV.B5; format: functional; conditions: Human immunodeficiency virus 1, subtype D QD435.100M.ENV.B5
[14] = tested on: Vesicular stomatitis virus; assay: Antiviral activity against G-glycoprotein expressing VSV; format: functional
[15] = Human immunodeficiency virus 1, HXB2, TZM-bl
[16] = Human immunodeficiency virus 1, 3B, MT2

Question: For Cc1nc([C@H](CN)NC(=O)c2ccc(-c3ccc(Cl)c(F)c3)[nH]2)sc1CO, which CC50 [1] is on record?
Answer: 40.5 µM

Question: What about the CC50 [2] of the same compound?
Answer: 30.5 µM

Question: What about the IC50 [3] of the same compound?
Answer: 15.2 µM

Question: With Cc1ccc(-c2ccc(C(=O)N[C@H](c3nc(C)c(CO)s3)[C@@H]3CCCCN3)[nH]2)cc1F as the compound, how does the IC50 [4, 15] read?
Answer: 2.7 µM

Question: What about the CC50 [1] of the same compound?
Answer: 18 µM

Question: And the IC50 [5, 16]?
Answer: 3 µM

Question: And the CC50 [2]?
Answer: 16.1 µM

Question: What does the source list for Cc1nc([C@@H](NC(=O)c2ccc(-c3ccc(Cl)c(F)c3)[nH]2)[C@@H]2CCCCN2)sc1CCO?
Answer: IC50 [4, 15]: 7.5 µM; CC50 [1]: 16.1 µM; IC50 [5, 16]: 3.4 µM; CC50 [2]: 16.9 µM

Question: Which IC50 [4, 15] does the source give for Cc1nc([C@H](NC(=O)c2ccc(-c3ccc(Cl)cc3)[nH]2)[C@@H]2CCCCN2)sc1CCCO here?
Answer: 7.6 µM

Question: What about the CC50 [1] of the same compound?
Answer: 13.7 µM

Question: And the IC50 [5, 16]?
Answer: 5.8 µM

Question: And the CC50 [2]?
Answer: 19 µM

Question: Which results are given for Cc1ccc(-c2ccc(C(=O)N[C@@H](CN)c3nc(C)c(CO)s3)[nH]2)cc1F?
Answer: IC50 [4, 15]: 1.7 µM; CC50 [1]: 35 µM; IC50 [5, 16]: 0.91 µM; CC50 [2]: 31.6 µM

Question: With Cc1nc([C@@H](CN)NC(=O)c2ccc(-c3ccc(Cl)cc3)[nH]2)sc1CO as the compound, how does the CC50 [1] read?
Answer: 34.1 µM

Question: What about the CC50 [2] of the same compound?
Answer: 28.2 µM

Question: With Cc1nc([C@@H](NC(=O)c2ccc(-c3ccc(Cl)c(F)c3)[nH]2)[C@H]2CCCCN2)sc1CO as the compound, how does the IC50 [4, 15] read?
Answer: 3 µM

Question: What about the CC50 [1] of the same compound?
Answer: 15.2 µM

Question: And the IC50 [5, 16]?
Answer: 1.6 µM

Question: What about the CC50 [2] of the same compound?
Answer: 17.2 µM

Question: For Cc1nc(C(NC(=O)c2ccc(-c3ccc(Cl)cc3)[nH]2)C2CCCCN2)[nH]c1CO (stereo in doubt; 35A), which IC50 [4, 15] is on record?
Answer: 14.1 µM

Question: And the CC50 [1]?
Answer: 30 µM

Question: And the IC50 [5, 16]?
Answer: 10.2 µM

Question: What about the CC50 ([2]; 96 h) of the same compound?
Answer: 36.6 µM

Question: What does the source list for Cc1ccc(-c2ccc(C(=O)N[C@H](c3nc(C)c(CCO)s3)[C@@H]3CCCCN3)[nH]2)cc1F?
Answer: IC50 [4, 15]: 10.6 µM; CC50 [1]: 28.8 µM; IC50 [5, 16]: 6.1 µM; CC50 [2]: 29.7 µM

Question: Which results are given for Cc1ccc(-c2ccc(C(=O)NC(c3nc(C)c(CO)[nH]3)C3CCCCN3)[nH]2)cc1F (stereo in doubt; 37A)?
Answer: IC50 [4, 15]: 9.4 µM; CC50 [1]: 33.3 µM; IC50 [5, 16]: 12.9 µM; CC50 ([2]; 96 h): 28.4 µM

Question: Which IC50 [4, 15] does the source give for Cc1nc([C@@H](NC(=O)c2ccc(-c3ccc(Cl)cc3)[nH]2)[C@@H]2CCCCN2)sc1CCO here?
Answer: 8.9 µM

Question: What about the CC50 [1] of the same compound?
Answer: 17.3 µM

Question: And the IC50 [5, 16]?
Answer: 2 µM

Question: And the CC50 [2]?
Answer: 26.8 µM

Question: With Cc1nc(C(NC(=O)c2ccc(-c3ccc(Cl)c(F)c3)[nH]2)C2CCCCN2)[nH]c1CO (stereo in doubt; 36B) as the compound, how does the IC50 ([4]; tzm-bl) read?
Answer: 16 µM

Question: And the CC50 [1]?
Answer: 30.7 µM

Question: And the IC50 ([5]; mt2)?
Answer: 22.8 µM

Question: What about the CC50 ([2]; 96 h) of the same compound?
Answer: 36.4 µM

Question: With Cc1nc([C@H](NC(=O)c2ccc(-c3ccc(Cl)c(F)c3)[nH]2)[C@@H]2CCCCN2)sc1CCCO as the compound, how does the IC50 [4, 15] read?
Answer: 5.1 µM

Question: And the CC50 [1]?
Answer: 8.2 µM

Question: What about the IC50 [5, 16] of the same compound?
Answer: 4.5 µM

Question: What about the CC50 [2] of the same compound?
Answer: 12.6 µM

Question: With Cc1nc([C@H](NC(=O)c2ccc(-c3ccc(Cl)cc3)[nH]2)[C@@H]2CCCCN2)sc1CCO as the compound, how does the IC50 [4, 15] read?
Answer: 5.7 µM

Question: What about the CC50 [1] of the same compound?
Answer: 15.4 µM

Question: What about the IC50 [5, 16] of the same compound?
Answer: 4.6 µM

Question: And the CC50 [2]?
Answer: 21 µM

Question: What does the source list for Cc1nc(C(NC(=O)c2ccc(-c3ccc(Cl)c(F)c3)[nH]2)C2CCCCN2)[nH]c1CO (stereo in doubt; 36A)?
Answer: IC50 [4, 15]: 8.8 µM; CC50 [1]: 26.7 µM; IC50 ([5]; mt2): 10.6 µM; CC50 ([2]; 96 h): 31.1 µM

Question: For Cc1nc([C@H](NC(=O)c2ccc(-c3ccc(Cl)c(F)c3)[nH]2)[C@@H]2CCCCN2)sc1CCO, which IC50 [4, 15] is on record?
Answer: 8 µM

Question: What about the CC50 [1] of the same compound?
Answer: 15.1 µM

Question: What about the IC50 [5, 16] of the same compound?
Answer: 2.9 µM

Question: And the CC50 [2]?
Answer: 16.8 µM

Question: For Cc1nc([C@@H](CN)NC(=O)c2ccc(-c3ccc(Cl)c(F)c3)[nH]2)sc1CO, which CC50 [1] is on record?
Answer: 26 µM

Question: What about the CC50 [2] of the same compound?
Answer: 22.7 µM

Question: Which results are given for Cc1ccc(-c2ccc(C(=O)N[C@@H](c3nc(C)c(CCO)s3)[C@@H]3CCCCN3)[nH]2)cc1F?
Answer: IC50 [4, 15]: 6.3 µM; CC50 [1]: 15.3 µM; IC50 [5, 16]: 3 µM; CC50 [2]: 21.2 µM

Question: Which results are given for Cc1ccc(-c2ccc(C(=O)N[C@@H](c3nc(C)c(CO)s3)[C@@H]3CCCCN3)[nH]2)cc1F?
Answer: IC50 [4, 15]: 3.8 µM; CC50 [1]: 19.2 µM; IC50 [5, 16]: 1.6 µM; CC50 [2]: 28.2 µM

Question: Which results are given for Cc1ccc(-c2ccc(C(=O)N[C@@H](c3nc(C)c(CCCO)s3)[C@@H]3CCCCN3)[nH]2)cc1F?
Answer: IC50 [4, 15]: 7.9 µM; CC50 [1]: 17 µM; IC50 [5, 16]: 7.4 µM; CC50 [2]: 20.6 µM

Question: Which IC50 ([4]; tzm-bl) does the source give for Cc1ccc(-c2ccc(C(=O)NC(c3nc(C)c(CO)[nH]3)C3CCCCN3)[nH]2)cc1F (stereo in doubt; 37B) here?
Answer: 16.9 µM

Question: And the CC50 [1]?
Answer: 34.5 µM

Question: What about the IC50 ([5]; mt2) of the same compound?
Answer: 22.3 µM

Question: And the CC50 ([2]; 96 h)?
Answer: 37.1 µM

Question: For Cc1nc([C@H](NC(=O)c2ccc(-c3ccc(Cl)c(F)c3)[nH]2)[C@H]2CCCCN2)sc1CO, which IC50 [4, 15] is on record?
Answer: 3.2 µM

Question: And the CC50 [1]?
Answer: 17.4 µM

Question: And the IC50 [5, 16]?
Answer: 2.6 µM

Question: What about the CC50 [2] of the same compound?
Answer: 26 µM

Question: What does the source list for Cc1ccc(-c2ccc(C(=O)N[C@H](CN)c3nc(C)c(CO)s3)[nH]2)cc1F?
Answer: IC50 [4, 15]: 1.1 µM; CC50 [1]: 26.2 µM; IC50 [5, 16]: 0.65 µM; CC50 [2]: 24.3 µM

Question: For Cc1nc([C@H](CN)NC(=O)c2ccc(-c3ccc(Cl)cc3)[nH]2)sc1CO, which CC50 [1] is on record?
Answer: 33.6 µM

Question: And the CC50 [2]?
Answer: 25.8 µM

Question: And the IC50 [3]?
Answer: 11.9 µM

Question: What about the IC50 [6] of the same compound?
Answer: 30 µM

Question: Which CC50 [1] does the source give for Cc1nc([C@H](NC(=O)c2ccc(-c3ccc(Cl)cc3)[nH]2)[C@@H]2CCCCN2)sc1CO here?
Answer: 23.6 µM

Question: What about the IC50 [5, 16] of the same compound?
Answer: 0.85 µM

Question: What about the CC50 [2] of the same compound?
Answer: 24.8 µM

Question: What about the IC50 [3] of the same compound?
Answer: 8.9 µM

Question: And the IC50 [7]?
Answer: 8.8 µM

Question: And the IC50 [8]?
Answer: 1.5 µM

Question: And the IC50 [9]?
Answer: 0.71 µM

Question: What about the IC50 [10] of the same compound?
Answer: 4.4 µM

Question: And the IC50 [11]?
Answer: 1.4 µM

Question: What about the IC50 [12] of the same compound?
Answer: 1.7 µM

Question: And the IC50 [13]?
Answer: 1.6 µM

Question: What about the IC50 [14] of the same compound?
Answer: 7.1 µM

Question: What does the source list for Cc1nc(C(NC(=O)c2ccc(-c3ccc(Cl)cc3)[nH]2)C2CCCCN2)[nH]c1CO (stereo in doubt; 35B)?
Answer: IC50 ([4]; tzm-bl): 15.8 µM; CC50 [1]: 33.8 µM; IC50 ([5]; mt2): 18 µM; CC50 ([2]; 96 h): 45.2 µM
